Data set [1] addresses T1, Fatty-acid amide hydrolase 1 (Rattus norvegicus, UniProt P97612).
T1 sequence (P97612 whole entry): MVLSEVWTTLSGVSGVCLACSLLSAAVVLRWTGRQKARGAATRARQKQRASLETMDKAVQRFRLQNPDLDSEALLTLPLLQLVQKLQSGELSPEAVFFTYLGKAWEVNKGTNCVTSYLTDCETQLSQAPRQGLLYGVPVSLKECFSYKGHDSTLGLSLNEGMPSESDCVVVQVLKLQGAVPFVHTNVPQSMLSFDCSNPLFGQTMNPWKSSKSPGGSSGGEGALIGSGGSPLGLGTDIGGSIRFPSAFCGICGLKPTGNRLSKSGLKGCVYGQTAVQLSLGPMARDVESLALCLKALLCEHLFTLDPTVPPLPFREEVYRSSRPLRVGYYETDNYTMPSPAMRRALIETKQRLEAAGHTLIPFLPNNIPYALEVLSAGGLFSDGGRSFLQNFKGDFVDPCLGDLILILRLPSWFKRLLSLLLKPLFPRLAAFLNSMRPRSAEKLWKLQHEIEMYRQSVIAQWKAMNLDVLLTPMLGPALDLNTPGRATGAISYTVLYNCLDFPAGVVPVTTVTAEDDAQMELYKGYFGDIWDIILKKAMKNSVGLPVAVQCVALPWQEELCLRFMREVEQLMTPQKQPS
As to the kind of experiment: Inhibition of FAAH in rat brain homogenates using [3H]anandamide as substrate preincubated for 60 mins by liquid scintillation spectroscopy.

Data set [2] in a line: Drug uptake in Sprague-Dawley rat amygdaloid nuclei at 0.7 to 0.8 nmol/kg, iv after 40 mins by autoradiography analysis in presence of FAAH inhibitor PF-04457845. In kind it is ADME, organism-based. To be noted: in vivo. In outline: (§1)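 Male Sprague-Dawley rats (310–330 g) got 45–55 MBq radiotracer (0.7–0.8 nmol/kg) by tail vein. Pretreated 40 min earlier with vehicle (5% Tween80/saline) or PF-04457845 0.5 mg/kg ip. Killed 40 min post-injection. Brains frozen, cut into 20-μm coronal sections at −20°C, dried, exposed to film for 6 days.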

A short description of data set [3]: Drug uptake in Sprague-Dawley rat thalamic nuclei at 0.7 to 0.8 nmol/kg, iv after 40 mins by autoradiography analysis. In kind it is ADME, organism-based. The conditions noted are these: in vivo. In outline:
as §1

For data set [4], the system named is Brain. The data set can be described thus: Biodistribution in rat brain at < 1 nmol/kg, iv after 2 to 40 mins by gamma counting in presence of FAAH inhibitor URB597. In kind it is ADME, organism-based. The conditions noted are these: in vivo. In outline: (§2)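 [18F]radiotracer, 3–4 MBq (0.2–1 nmol/kg), given by tail vein in 0.3 mL 10% ethanol/citrate buffer pH 6 to restrained conscious rats. Decapitation at set times. Regions excised, blotted, weighed. Gamma counting decay-corrected to injection against injected-dose standards. Reported as SUV (%ID/g […] body weight kg), mean ± SD, n=4/group. Blocked groups vs vehicle by Student's t test.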

A short description of data set [5]: Irreversible biodistribution in iv dosed rat brain parenchyma after 2 to 40 mins by gamma counting in presence of FAAH inhibitor URB597. In kind it is ADME, organism-based. To be noted: in vivo. In outline:
(§3)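 After tail-vein radiotracer, rats (n=4–6/group) killed at 2, 10 or 40 min. Whole brain rinsed in saline and homogenised in cold 80% acetonitrile/0.01% aq HCl. Centrifuged and extracted three times in total. Pooled supernatant (unbound) and pellet (bound) counted separately. […] Mean ± SD.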

Data set [6] concerns Plasma. As to the kind of experiment: Drug metabolism in rat plasma after 10 mins. In kind it is ADME, cell-free. A digest of the protocol:
(§4)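 Rats given radiotracer iv, killed at 10 min. Trunk blood taken into heparin, plasma separated and acidified with 10% v/v acetic acid. Plasma and brain homogenate extracts analysed directly by reverse-phase radio-HPLC for parent vs metabolites.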

The test system of data set [7] is Cortex. As to the kind of experiment: Biodistribution in rat brain cortex at < 1 nmol/kg, iv after 40 mins by gamma counting. In kind it is ADME, organism-based. To be noted: in vivo. A digest of the protocol: as §2
Data set [8] relates to Cortex. As to the kind of experiment: Biodistribution in rat brain cortex at < 1 nmol/kg, iv after 2 mins by gamma counting. In kind it is ADME, organism-based. The conditions noted are these: in vivo. In outline:
as §2

Data set [9] deals with Cortex. The data set can be described thus: Drug uptake in Sprague-Dawley rat cortex at 0.7 to 0.8 nmol/kg, iv after 40 mins by autoradiography analysis. In kind it is ADME, organism-based. To be noted: in vivo. In outline:
as §1

Data set [10] deals with Hypothalamus. The data set can be described thus: Biodistribution in rat brain hypothalamus at < 1 nmol/kg, iv after 2 mins by gamma counting. In kind it is ADME, organism-based. The conditions noted are these: in vivo. A digest of the protocol:
as §2

Data set [11] in a line: Drug uptake in Sprague-Dawley rat cerebellar cortex at 0.7 to 0.8 nmol/kg, iv after 40 mins by autoradiography analysis in presence of FAAH inhibitor PF-04457845. The conditions noted are these: in vivo. In kind it is ADME, organism-based. A digest of the protocol:
as §1

The test system of data set [12] is Hippocampus. As to the kind of experiment: Drug uptake in Sprague-Dawley rat hippocampus at 0.7 to 0.8 nmol/kg, iv after 40 mins by autoradiography analysis in presence of FAAH inhibitor PF-04457845. The conditions noted are these: in vivo. In kind it is ADME, organism-based. A digest of the protocol: as §1
Data set [13] deals with Hippocampus. As to the kind of experiment: Drug uptake in Sprague-Dawley rat hippocampus at 0.7 to 0.8 nmol/kg, iv after 40 mins by autoradiography analysis. In kind it is ADME, organism-based. To be noted: in vivo. In outline:
as §1

Data set [14] can be described thus: Drug uptake in Sprague-Dawley rat amygdaloid nuclei at 0.7 to 0.8 nmol/kg, iv after 40 mins by autoradiography analysis. In kind it is ADME, organism-based. The conditions noted are these: in vivo. A digest of the protocol:
as §1

A short description of data set [15]: Irreversible biodistribution in iv dosed rat brain parenchyma after 10 mins by gamma counting. In kind it is ADME, organism-based. To be noted: in vivo. A digest of the protocol:
as §3

A short description of data set [16]: Drug metabolism in rat brain after 10 mins. In kind it is ADME, tissue-based. The conditions noted are these: read-out: Drug metabolism. In outline:
as §4

Data set [17] in a line: Drug metabolism in human plasma after 30 mins. In kind it is ADME, cell-free. To be noted: read-out: Drug metabolism. A digest of the protocol:
(§5)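 Radiotracer incubated in vitro in rat or human plasma for 30 min at ambient temperature. Decomposition assessed by radio-HPLC.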

Data set [18] deals with Cortex. As to the kind of experiment: Drug uptake in Sprague-Dawley rat cerebellar cortex at 0.7 to 0.8 nmol/kg, iv after 40 mins by autoradiography analysis. In kind it is ADME, organism-based. The conditions noted are these: in vivo. A digest of the protocol: as §1
For data set [19], the system named is Brain. As to the kind of experiment: Biodistribution in rat brain at < 1 nmol/kg, iv after 2 to 40 mins by gamma counting in presence of FAAH inhibitor PF-04457845. In kind it is ADME, organism-based. To be noted: in vivo. A digest of the protocol:
as §2

Data set [20] can be described thus: Drug uptake in Sprague-Dawley rat thalamic nuclei at 0.7 to 0.8 nmol/kg, iv after 40 mins by autoradiography analysis in presence of FAAH inhibitor PF-04457845. In kind it is ADME, organism-based. To be noted: in vivo. A digest of the protocol:
as §1

The subject of data set [21] is Cortex. The data set can be described thus: Drug uptake in Sprague-Dawley rat cortex at 0.7 to 0.8 nmol/kg, iv after 40 mins by autoradiography analysis in presence of FAAH inhibitor PF-04457845. In kind it is ADME, organism-based. To be noted: in vivo. A digest of the protocol: as §1
In data set [22] the test system is Plasma. The data set can be described thus: Drug metabolism in rat plasma after 30 mins. In kind it is ADME, cell-free. The conditions noted are these: 0.5 h. A digest of the protocol: as §5
Data set [23] in a line: Irreversible biodistribution in iv dosed rat brain parenchyma after 2 mins by gamma counting. In kind it is ADME, organism-based. To be noted: in vivo. A digest of the protocol:
as §3

Data set [24] can be described thus: Irreversible biodistribution in iv dosed rat brain parenchyma after 40 mins by gamma counting. In kind it is ADME, organism-based. To be noted: in vivo. In outline:
as §3

The test system of data set [25] is Hypothalamus. The data set can be described thus: Biodistribution in rat brain hypothalamus at < 1 nmol/kg, iv after 40 mins by gamma counting. In kind it is ADME, organism-based. To be noted: in vivo. In outline:
as §2

From ChEMBL document CHEMBL2396616, “Development and characterization of a promising fluorine-18 labelled radiopharmaceutical for in vivo imaging of fatty acid amide hydrolase” (Bioorg Med Chem, 2013) come the findings set out here.

pIC50: −log10 of the molar value.

As usually defined, the pIC50 is the negative decadic logarithm of the IC50, by convention in mol/L. A higher pIC50 goes with a low IC50.

In data set [1], `O=C(NCCCCCF)Oc1cccc(C2=NCCO2)c1` had a pIC50 of 9.09.

`O=C(NCCCCC[18F])Oc1cccc(C2=NCCO2)c1`: the Drug uptake entry is “Not Active” in data set [2]; “Active” in data set [3]; “Not Active” in the data set with Brain [4]; 24% in data set [5]; “Active” in the data set on Cortex [9]; “Not Active” in [11]. The Drug uptake result is “Not Active” in the data set with Hippocampus [12]; “Active” with Hippocampus [13]; “Active” in data set [14]; 94% in data set [15]; “Active” in the data set with Cortex [18]; “Not Active” in the data set on Brain [19]. Moreover, the Drug uptake entry is listed as “Not Active” in [20], “Not Active” in the data set with Cortex [21], 91% in data set [23] and 90% in [24]. The values for the Drug metabolism with Plasma [6] and in the data set with Plasma [22] were above 95% and above 50%, respectively. In addition, the SUV in the data set on Cortex [7] worked out at 4.55; in the data set with Cortex [8] it was 3.9; in the data set with Hypothalamus [10], 1.74; in the data set with Hypothalamus [25], 1.59. Moreover, the metabolised at 10 min in [16] stood at 50%. Also, in data set [17], the metabolised at 0.5 h was below 5%.
